Laboratory results published in ChEMBL document CHEMBL4616694, “Selective Covalent Targeting of Mutated EGFR(T790M) with Chlorofluoroacetamide-Pyrimidines” (ACS Med Chem Lett, 2020).
pIC50: −log10 of the molar value. Values belong to the compound of their own block, whether it stands above or below them. The source made the active and inactive calls. The calls are words filed in the database; no cut-off is given here.

What was measured:
[1] = system: NCI-H1975; assay: Antiproliferative activity against human NCI-H1975 cells harboring EGFR L858R/T790M mutant assessed as reduction in cell viability measured after 72 hrs by WST assay; format: functional, cell-based; settings: NCI-H1975, 72 h
[2] = system: NCI-H292; assay: Antiproliferative activity against human NCI-H292 cells expressing wild type EGFR assessed as reduction in cell viability measured after 72 hrs by WST assay; format: functional, cell-based; settings: NCI-H292, 72 h
[3] = Selectivity index, ratio of IC50 for human NCI-H292 cells expressing wild type EGFR assessed as reduction in cell viability measured after 72 hrs by MTT assay to IC50 for human NCI-H1975 cells harboring EGFR L858R/T790M mutant assessed as reduction in cell viability measured after 72 hrs by MTT assay; format: functional
[4] = molecular target: Epidermal growth factor receptor (Homo sapiens) (UniProt P00533); assay: (§1) Competitive binding affinity to EGFR in human H1975 cells assessed as protein labeling pretreated with compound followed by subsequent addition of copper-catalyzed azide-alkyne cyclo with rhodamine azide measured after 1 hr by in-gel fluorescence assay; format: cell-based
In short: (§2)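 H1975 cells were incubated with the alkyne CFA probe for 1 h at 37 °C. Labeled proteins were clicked to rhodamine-azide by CuAAC and resolved by in-gel fluorescence, with EGFR taken as the 175 kDa band. For competition, excess osimertinib was present. Labeling was also run across probe concentrations, including 1–10 µM.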

[5] = molecular target: Epidermal growth factor receptor (Homo sapiens) (UniProt P00533); assay: Competitive binding affinity to wild type EGFR expressed in human H292 cells assessed as protein labeling pretreated with compound followed by subsequent addition of copper-catalyzed azide-alkyne cyclo with rhodamine azide incubated for 2 hrs by in-gel fluorescence assay; format: cell-based
[6] = molecular target: Epidermal growth factor receptor (Homo sapiens) (UniProt P00533); assay: Competitive binding affinity to wild type EGFR expressed in human HEK293 cells assessed as protein labeling pretreated with compound followed by subsequent addition of copper-catalyzed azide-alkyne cyclo with rhodamine azide incubated for 2 hrs by in-gel fluorescence assay; format: cell-based
[7] = system: Epidermal growth factor receptor (Homo sapiens), P00533 [L858R,T790M]; assay: Binding affinity to EGFR L858R/T790M mutant expressed in human H1975 cells assessed as protein labeling at 1 uM measured after 1 hr by pull down based Western blot analysis
[8] = system: Epidermal growth factor receptor (Homo sapiens), P00533 [L858R,T790M]; assay: as §1, with “EGFR L858R/T790M” for “EGFR”, “fluorescent band formation by measuring molecular weight at 5 uM” for “protein labeling”; format: cell-based; in short: as §2
[9] = molecular target: Epidermal growth factor receptor (Homo sapiens) (UniProt P00533); assay: Competitive binding affinity to EGFR in human H1975 cells assessed as protein labeling at 1 uM pretreated with compound followed by subsequent addition of copper-catalyzed azide-alkyne cyclo with rhodamine azide by in-gel fluorescence assay; format: cell-based; settings: TDE = time-dependent effect
In short: (§3)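 H1975 cells were labeled over time with 1 µM alkyne probe, with incubations extending to 10 h. Labeled proteins were conjugated to rhodamine-azide by copper-catalyzed azide-alkyne cycloaddition and read by in-gel fluorescence.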

[10] = molecular target: Epidermal growth factor receptor (Homo sapiens) (UniProt P00533); assay: Competitive binding affinity to wild type EGFR expressed in human H292 cells assessed as protein labeling at 1 uM pretreated with compound followed by subsequent addition of copper-catalyzed azide-alkyne cyclo with rhodamine azide by in-gel fluorescence assay; format: cell-based; settings: TDE = time-dependent effect
[11] = system: Epidermal growth factor receptor (Homo sapiens), P00533 [L858R,T790M]; assay: as §1, with “EGFR L858R/T790M mutant” for “EGFR”, “fluorescent band formation at 5 uM” for “protein labeling”, “hr in presence of osimertinib” for “hr”; format: cell-based; in short: as §2
[12] = molecular target: Epidermal growth factor receptor (Homo sapiens) (UniProt P00533); assay: Competitive binding affinity to wild type EGFR expressed in human H292 cells assessed as SILAC ratio at 5 uM measured after 2 hrs by MS analysis; format: cell-based
[13] = molecular target: Epidermal growth factor receptor (Homo sapiens) (UniProt P00533); assay: Binding affinity to wild type EGFR expressed in human H292 cells assessed as protein labeling at 1 uM measured after 1 hr by pull down based Western blot analysis
[14] = system: Epidermal growth factor receptor (Homo sapiens), P00533 [L858R,T790M]; assay: (§4) Binding affinity to recombinant human EGFR L858R/T790M mutant kinase domain assessed as stability of compound-protein adduct at 2 uM pretreated with compound followed by subsequent addition of copper-catalyzed azide-alkyne cyclo with rhodamine azide measured after 24 hrs by coomassie brilliant blue staining based in-gel fluorescence assay
[15] = molecular target: Epidermal growth factor receptor (Homo sapiens) (UniProt P00533); assay: Competitive binding affinity to EGFR in human H1975 cells assessed as protein labeling at 1 uM pretreated with compound followed by subsequent addition of copper-catalyzed azide-alkyne cyclo with rhodamine azide incubated for 10 hrs by in-gel fluorescence assay; format: cell-based; in short: as §3
[16] = molecular target: Epidermal growth factor receptor (Homo sapiens) (UniProt P00533); assay: Competitive binding affinity to wild type EGFR expressed in human HEK293 cells assessed as protein labeling at 1 uM pretreated with compound followed by subsequent addition of copper-catalyzed azide-alkyne cyclo with rhodamine azide by in-gel fluorescence assay; format: cell-based; settings: TDE = time-dependent effect
[17] = Half life of compound in phosphate buffer at pH 7.4 and 37 degree C under neutral aqueous condition in presence of excess glutathione; format: physicochemical; settings: phosphate buffer with excess glutathione
In short: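 Compound was incubated with excess glutathione under neutral aqueous conditions (pH 7.4, 37 °C), and half-reaction time was determined from the time course.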

[18] = system: Epidermal growth factor receptor (Homo sapiens), P00533 [L858R,T790M]; assay: as §4, with “rapid covalent modification” for “stability of compound-protein adduct”, “72” for “24”
[19] = system: Epidermal growth factor receptor (Homo sapiens), P00533 [L858R,T790M]; assay: Competitive binding affinity to EGFR L858R/T790M mutant expressed in human H1975 cells assessed as SILAC ratio at 5 uM measured after 2 hrs by MS analysis; format: cell-based
In short: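 SILAC mass spectrometry in isotopically labeled H1975 cells treated with the probe at 5 µM for 2 h at 37 °C, followed by streptavidin enrichment. Reported values are log2 median SILAC ratios (probe/DMSO or probe/probe) from triplicate MS analyses of a single enriched sample.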

[20] = species: Homo sapiens; assay: Selectivity index, ratio of IC50 for wild type EGFR (unknown origin) to IC50 for human EGFR L858R/T790M mutant expressed in baculovirus infected insect cells
[21] = Cmax in BALB/c mouse at 25 mg/kg, po administered as single dose measured at 2 hrs; format: ADME, organism-based; set-up: dose 25 mg/kg, route oral; settings: in vivo
In short: (§5)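 Mice received a single oral dose of 25 mg/kg. Plasma compound levels were followed over time, giving peak concentration with its time and mean residence time.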

[22] = system: Epidermal growth factor receptor (Homo sapiens), P00533 [L858R,T790M]; assay: as §4, with “fluorescent band formation” for “stability of compound-protein adduct”, “72” for “24”
[23] = system: Epidermal growth factor receptor (Homo sapiens), P00533 [L858R,T790M]; assay: Inhibition of EGFR L858R/T790M mutant in human H1975 cells assessed as reduction in autophosphorylation at Y1068 residue at 10 nM by Western blot analysis; format: cell-based
In short: (§6)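 H1975 cells were treated at 10 nM, and EGFR Y1068 autophosphorylation was assessed by western blot. For irreversibility, compound was washed out of the culture medium and phospho-EGFR was examined for at least 8 h afterwards.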

[24] = system: Epidermal growth factor receptor (Homo sapiens), P00533 [L858R,T790M]; assay: Irreversible inhibition of EGFR L858R/T790M mutant in human H1975 cells assessed as reduction in autophosphorylation at Y1068 residue at 10 nM measured after 8 hrs post compound washout by Western blot analysis; format: cell-based; in short: as §6
[25] = system: Epidermal growth factor receptor (Homo sapiens), P00533 [L858R,T790M]; assay: Binding affinity to recombinant human EGFR L858R/T790M mutant kinase domain expressed in baculovirus infected insect cells assessed as covalent bond formation between protein Cys797 residue-compound by LC-MS/MS analysis
[26] = Mean residence time in BALB/c mouse at 25 mg/kg, po administered as single dose measured at 2 hrs; format: ADME, organism-based; settings: in vivo; in short: as §5
[27] = system: Epidermal growth factor receptor (Homo sapiens), P00533 [L858R,T790M]; assay: as §4, with “as” for “as stability of”, “adduct formation” for “adduct”, “72” for “24”

SMILES: COc1cc(N(C)CCN(C)C)c(NC(=O)CNC(=O)C(F)Cl)cc1Nc1ncc(Cl)c(-c2c[nH]c3ccccc23)n1 (centres undefined)
pIC50 [1]: 6.89

SMILES: COc1cc(N(C)CCN(C)C)c(NC(=O)[C@H](C)NC(C)=O)cc1Nc1ncc(C(F)(F)F)c(-c2c[nH]c3ccccc23)n1
pIC50 [1]: 6.34
pIC50 [2]: 5.44
Ratio IC50 [3]: 7.8

SMILES: CNC(=O)[C@H](CSC(F)C(=O)N[C@@H](C)C(=O)Nc1cc(Nc2ncc(C(F)(F)F)c(-c3c[nH]c4ccccc34)n2)c(OC)cc1N(C)CCN(C)C)NC(C)=O (some centres undefined)
half-life [17]: 11.2 h

SMILES: COc1cc(N(C)CCN(C)C)c(NC(=O)[C@H](C)NC(=O)C(F)Cl)cc1Nc1ncc(C(F)(F)F)c(-c2c[nH]c3ccccc23)n1 (some centres undefined)
Ratio IC50 [20]: 44.7
Cmax [21]: 510 nM
pIC50 [1]: 7.82
Activity [22]: Active
pIC50 [2]: 5.86
inhibition [23]: Active
inhibition [24]: Active
Activity [25]: Active
half-life [17]: 49.4 h
MRT [26]: 8.9 h
Ratio IC50 [3]: 91.3
Activity [27]: Active

SMILES: COc1cc(N(C)CCN(C)C)c(NC(=O)[C@H](CO)NC(=O)C(F)Cl)cc1Nc1ncc(Cl)c(-c2c[nH]c3ccccc23)n1 (some centres undefined)
pIC50 [1]: 6.49

SMILES: COc1cc(N(C)CCN(C)C)c(NC(=O)[C@@H]2CCN2C(=O)C(F)Cl)cc1Nc1ncc(Cl)c(-c2c[nH]c3ccccc23)n1 (some centres undefined)
pIC50 [1]: 6.42

SMILES: COc1cc(N(C)CCN(C)C)c(NC(=O)[C@@H]2C[C@@H](O)CN2C(=O)C(F)Cl)cc1Nc1ncc(Cl)c(-c2c[nH]c3ccccc23)n1 (some centres undefined)
pIC50 [1]: 6.82

SMILES: COc1cc(N(C)CCN(C)C)c(NC(=O)[C@@H](C)NC(=O)C(F)Cl)cc1Nc1ncc(Cl)c(-c2c[nH]c3ccccc23)n1 (some centres undefined)
pIC50 [1]: 6.36

SMILES: COc1cc(N(C)CCN(C)C)c(NC(=O)C(F)Cl)cc1Nc1ncc(C(F)(F)F)c(-c2c[nH]c3ccccc23)n1 (centres undefined)
pIC50 [1]: 7.48
pIC50 [2]: 6.24
Ratio IC50 [3]: 17.3

Now from value to compound, other results behind:

pIC50 [1]: 7.29
Activity [4]: Dose-dependent effect
Activity [5]: Dose-dependent effect
Activity [6]: Dose-dependent effect
Activity [7]: Active
Activity [8]: 175 kDa
Activity [9]: Tde
Activity [10]: Tde
Activity [11]: inactive
log(ratio) [12]: 3.2
Activity [13]: Active
Activity [14]: Active
Activity [15]: Active
Activity [16]: Tde
SMILES: C#CCCN(C)CCN(C)c1cc(OC)c(Nc2ncc(C(F)(F)F)c(-c3c[nH]c4ccccc34)n2)cc1NC(=O)[C@H](C)NC(=O)C(F)Cl (some centres undefined)

pIC50 [1]: 7.28
SMILES: COc1cc(N(C)CCN(C)C)c(NC(=O)[C@H](CC(C)C)NC(=O)C(F)Cl)cc1Nc1ncc(Cl)c(-c2c[nH]c3ccccc23)n1 (some centres undefined)

pIC50 [1]: 7.14
Activity [4]: Dose-dependent effect
Activity [18]: Active
log(ratio) [19]: -0.059
Activity [7]: Active
Activity [9]: Tde
Activity [13]: Active
SMILES: C#CCCN(C)CCN(C)c1cc(OC)c(Nc2nccc(-c3cn(C)c4ccccc34)n2)cc1NC(=O)C=C

pIC50 [1]: 7.30
SMILES: COc1cc(N(C)CCN(C)C)c(NC(=O)C(F)Cl)cc1Nc1ncc(Cl)c(-c2c[nH]c3ccccc23)n1 (centres undefined)

pIC50 [1]: 7.51
pIC50 [2]: 6.15
SMILES: COc1cc(N(C)CCN(C)C)c(NC(=O)[C@H](C)NC(=O)C(F)Cl)cc1Nc1ncc(Cl)c(-c2c[nH]c3ccccc23)n1 (some centres undefined)
Ratio IC50 [3]: 22.9

pIC50 [1]: 7.25
SMILES: COc1cc(N(C)CCN(C)C)c(NC(=O)[C@@H]2CCCN2C(=O)C(F)Cl)cc1Nc1ncc(Cl)c(-c2c[nH]c3ccccc23)n1 (some centres undefined)
